Measured values from the EternaBench riboswitch data.

Test system: MS2 coat protein
Assay: apparent Kd, MS2 coat protein; higher = weaker binding; RNA-MaP array; tryptophan 2.4 mM where present
Method in brief: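 The apparent Kd comes from binding curves fitted cluster by cluster, filtered, and summarised as a median. Those curves followed SNAP-549-labelled MS2 coat protein from 0.7 or 1.5 nM, doubling to 3 µM, on Illumina sequencing-chip clusters where stalled E. coli RNA polymerase had transcribed the designs, without and then with constant ligand. The buffer was 100 mM Tris-HCl pH 7.5, 80 mM KCl, 4 mM MgCl2, BSA, DTT, yeast tRNA and Tween-20, and green signal was normalised to red-channel RNA signal and control-cluster median Fmax.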

[1] = designed as: OFF switch for tryptophan, no ligand
[2] = ligand present: tryptophan, designed as: OFF switch for tryptophan
[3] = designed as: ON switch for tryptophan, no ligand
[4] = ligand present: tryptophan, designed as: ON switch for tryptophan

Row | Sequence | apparent Kd [1] | apparent Kd [2] | apparent Kd [3] | apparent Kd [4]
1 | ACGUCGCAUAGGAAAACUAUGUGACGAAAUCGAGGACCGGUACGGCCGCCACUCGUCCUCAACAUGAGGAUCACCCAUGUAAUAA | 18.7 nM | 36.6 nM |  | 
2 | ACAUGAGGAUCACCCAUGUACGGUAUCAAUCGAGGACCGGUACGGCCGCCACUCGGAAAUAGAAGCGAUUAUUAGUGUUCUUUGU |  |  | 16.2 nM | 15.1 nM
3 | GCGGACAUGAGGAUCACCCAUGUAAAUCCUCGAGGACCGGUACGGCCGCCACUCGAACGAGUGGCACGCGAGUGCGCACUCGCGU |  |  | 24.7 nM | 25.4 nM
4 | ACAUGAGGAUCACCCAUGUGUGUAAGUCCUCGAGGACCGGUACGGCCGCCACUCGAUUGAGUGUAAGUUGAAUGUAACAUUCAAC |  |  | 16.7 nM | 13.8 nM
5 | UAUAUAUAUCACGAACUGUGGUGUAUGUCUCGAGGACCGGUACGGCCGCCACUCGCGCGGCCUCACAUGAGGAUCACCCAUGUUG | 44.6 nM | 46 nM |  | 
6 | CCUAUGCAGUCGGCCGCCACUGAUAAAAUUAUUUUUACCUCAGAAACAUGAGGAUCACCCAUGUACAGGACCGGGACUGUAUAGG | 18.1 nM | 38.5 nM |  | 
7 | CUCCCGUGGUCGGCCGCCACUGGAGGCCUCGCGCGACAUGAGGAUCACCCAUGUUGGCCCGGCUUCAGGACCGGGAUCGCGUGAG |  |  | 12.4 nM | 11.4 nM
8 | UAUCGUCAGACGGCCGCCACUAGAACAUGAGGAUCACCCAUGUAAGUGGCUGGUUCAUGGGUGUCUAGGACCGGGUCUGACGAAU | 17.2 nM | 37.2 nM |  | 
9 | UGGUACUAGGCGGCCGCCACUGGGAGAUACAUGAGGAUCACCCAUGUUUAAUGCCGAGAGGCAACUAGGACCGGGCCUAGUACAU |  |  | 117 nM | 26.5 nM
10 | GGAUUCGGCACGGCCGCCACUGCGGUGGUGUGACAUGAGGAUCACCCAUGUUGUCAUGCGGCCCUUAGGACCGGGUGGCGUUUCC | 49.7 nM | 63.7 nM |  | 
11 | AGCAUCUAGUCGGCCGCCACUCUUAUUACAUGAGGAUCACCCAUGUUUAAUUCAUGGUUAUAUUUGAGGACCGGGACAUUUGCAU | 61.7 nM | 55.8 nM |  | 
12 | UAUCGUCAGACGGCCGCCACUAGAACAUGAGGAUCACCCAUGUAGGCGGCCGAUUCCUCAUUAACUAGGACCGGGUCUGACGAAU | 8.13 nM | 9.67 nM |  | 
13 | CCGUUCUCUGCGGCCGCCACUCAAGGAGCUACAUAGCUCCUAGACAUGAGGAUCACCCAUGUCGCGAGGACCGGGUAGAUUCUCC |  |  | 49.5 nM | 33.2 nM
14 | AGCAACAAGUCGGCCGCCACUCUUUUAACAUGAGGAUCACCCAUGUUUAUAUCAUGGUUUUAAUAGAGGACCGGGACAGUUGCAU | 35.1 nM | 41.8 nM |  | 
15 | CUACAUUUGUAGAAACCGGUCAACAAUAUUCGAGGACCGGUACGGCCGCCACUCGUAUAAUUUAAUACAUGAGGAUCACCCAUGU |  |  | 14.8 nM | 15.9 nM
16 | AUCAUAAUAGACUCGUUAGAUUAUAUGGAACGAGGACCGGUACGGCCGCCACUCGUGAUGUACAUGAGGAUCACCCAUGUUAGCU |  |  | 14.7 nM | 15.2 nM
17 | CGAGUAAGAACAAUCGAAUAACGGUUUUCGCGAGGACCGGUACGGCCGCCACUCGUGUGAAAUAACACAUGAGGAUCACCCAUGU |  |  | 23.1 nM | 20 nM
18 | GCUACAUGAGGAUCACCCAUGUAUGCGAGCCGAGGACCGGUACGGCCGCCACUCGCUUAACAUGAGGAUCACCCAUGUUGCUCGC |  |  | 24 nM | 14.8 nM
19 | ACUCGACCAUCAGCCAUUUGUGAAUCACGGCGAGGACCGGUACGGCCGCCACUCGACAUGAGGAUCACCCAUGUAAGACCGGUGU | 25.8 nM | 50.3 nM |  | 
20 | GUUGAGACCUCGGCCGCCACUCGCCAUGAGGAUCUCCCAUGUAACAUGAGGAUCACCCAUGUACUGAGGACCGGGAGGUCCUUGU |  |  | 12.4 nM | 21.6 nM
21 | AAAAUAAUGGCGGCCGCCACUAACUCAUAUACAUCAUGUACAUGAGGAUCACCCAUGUAGGUGUAUAGGACCGGGCCAUAAUUAA | 18.6 nM | 25.6 nM |  | 
22 | UACAUGAGGAUCACCCAUGUAUAACCGGUACGAGGACCGGUACGGCCGCCACUCGAAACAUGAGGAUCACCCAUGUGCUACUAUU |  |  | 34.5 nM | 35.6 nM
23 | GAGUAGAGGACGGCCGCCACUGAACAUGAGGAUCACCCAUGUCGUGAUCCGUUACCUAGGGUAGAUAGGACCGGGUCAUGUACUC | 42.6 nM | 42.5 nM |  | 
24 | AAUGUAUGGCACAUGAGGAUCACCCAUGUGCGAGGACCGGUACGGCCGCCACUCGGUCCUGGGAUCUUACAACUAUACAUUAAUG | 13.2 nM | 27 nM |  | 
25 | GGCCAUGGAAACAUGGCGGCGGCAUAUGCGCGAGGACCGGUACGGCCGCCACUCGGGCAACAUGAGGAUCACCCAUGUUCCUCAU | 211 nM | 454 nM |  | 
26 | AAUGCCGGAUCGGCCGCCACUGGUUGGCUCUGUGUACAUGAGGAUCACCCAUGUCCAUCCCAAACCAGGACCGGGAUCUUUGUGU |  |  | 13.1 nM | 8.83 nM
27 | ACAUGAGGAUCACCCAUGUACAUCACCCGACGAGGACCGGUACGGCCGCCACUCGGGUAUAUAUUUACAUCGGGUGAUUUUACGU |  |  | 16.7 nM | 18 nM

Row | Sequence | apparent Kd [1] | apparent Kd [2] | apparent Kd [3] | apparent Kd [4]
28 | UUCAGCUAGUCGGCCGCCACUACAUGAGGAUCACCCAUGUAAUCCUAACACUGCUUCGGCAGUGGUAGGACCGGGACUAGCUGAG | 10.6 nM | 17.1 nM |  | 
29 | AAUGUAUGGCACAUGAGGAUCACCCAUGUGCGAGGACCGGUACGGCCGCCACUCGGUCAAGGGAUCUUACCUCUAUACAUUAAUG | 10.4 nM | 18.8 nM |  | 
30 | GCAUCCUAGUCGGCCGCCACUGCAUGUAGUUUUGCUACAUGGAAACAUGAGGAUCACCCAUGUAGCAGGACCGGGACUAGGAUGC |  |  | 27.5 nM | 11.5 nM
31 | AUUACAUGAGCAUCAGCACAUGAGGAUCACCGAGGACCGGUACGGCCGCCACUCGACACAUGAGGAUCACCCAUGUGUUGUUGUU | 286 nM | 244 nM |  | 
32 | AAACAUGAGGAUCACCCAUGUUCUCCUGUCCGAGGACCGGUACGGCCGCCACUCGGUUCUCGGGAGGAUGGUCAAAGACUAUCCA |  |  | 13.7 nM | 13.6 nM
33 | AAUAACAUGAGGAUCACCCAUGUAAGUAAACGAGGACCGGUACGGCCGCCACUCGAAUAAAUAAAGUACCGGUAAGAUCCAGGGA |  |  | 14.8 nM | 16.8 nM
34 | AUUUAUUAGACGGCCGCCACUUGAAAGCGACCUCAUAAAUGGGAACAUGAGGAUCACCCAUGUAAGAGGACCGGGUCUAGUAGAU |  |  | 104 nM | 300 nM
35 | GGGUACAUCACGGCCGCCACUCAUGUAAAUACAUGAGGAUCACCCAUGUCGAUGGAGACAUCGGAGAGGACCGGGUGAUGUACCG |  |  | 338 nM | 272 nM
36 | ACAUGAGGAUCACCCAUGUCAUGAGGUUCACGAGGACCGGUACGGCCGCCACUCGGGCUUCGGAUCACGGAUGUACAUGAUGAUC |  |  | 84 nM | 51.6 nM
37 | UACCCAUGAGUUGGAAAAGCUCAUGGGUAUCGAGGACCGGUACGGCCGCCACUCGGCUGUACAUGAGGAUCACCCAUGUCAGGGU |  |  | 432 nM | 585 nM
38 | CAAUGCAGGUCGGCCGCCACUACACACAUGAGGAUCACCCAUGUAGUUACUGGGUGAAGUGGCAGUAGGACCGGGACCUGCAUAA |  |  | 373 nM | 265 nM
39 | CUUGGCUGUGCGGCCGCCACUGGCUCAUCCUGCAUUACAUGAGGAUCACCCAUGUUGCGGCCUCCCAGGACCGGGCAUAGCCUGA |  |  | 253 nM | 139 nM
40 | UCAGAUGAGGCGGCCGCCACUCGCGGAUAACGAUAGAUUAACAUGAGGAUCACCCAUGUGUCAUGGAGGACCGGGCCCAUGACAU |  |  | 27.9 nM | 23.7 nM
41 | GAUAUAUACUCGGCCGCCACUGAGAGAGUCAUGUAAACAUGAGGAUCACCCAUGUAAUAUAUAUACAGGACCGGGAGUAUAUUAA | 14.8 nM | 14.2 nM |  | 
42 | UGUACCAUGUCGGCCGCCACUCAUGAUAAACAUGAGGAUCACCCAUGUAGCGUCAAAGACGCUAUGAGGACCGGGACAUGGUACU |  |  | 35 nM | 12.2 nM
43 | AAUAGUCCUCGACAUGAGGAUCACCCAUGUCGAGGACCGGUACGGCCGCCACUCGACAUGAGGAUCACCCAUGUUGAGUGAUAAA | 8.34 nM | 7.72 nM |  | 
44 | GUGCUGGUAUCGGCCGCCACUGUAACAUGACAUCCCAGGGCCGACAUGAGGAUCACCCAUGUUAACAGGACCGGGAUAUCAACGA | 14.2 nM | 25.4 nM |  | 
45 | AUUCAUGAAAACAUGACAUGAGGAUCACUCCGAGGACCGGUACGGCCGCCACUCGCGAGGAGGCACAUGAGGAUCACCCAUGUUA |  |  | 114 nM | 82.8 nM
46 | ACAUGAGGAUCACCCAUGUGUGUAAAUCCUCGAGGACCGGUACGGCCGCCACUCGAACGAGUGUAAGAUGAAUGUUACAUUCAUC |  |  | 105 nM | 38.3 nM
47 | CGCCACUCGAGUGAUCCUCACGAGUGGCUACGAGGACCGGUACGGCCGCCACUCGAAUUAACAUGAGGAUCACCCAUGUAAUCCA |  |  | 86.3 nM | 62.5 nM
48 | GCCGCUGCCGCGGUGUGUGUGGGUGGGUGACGAGGACCGGUACGGCCGCCACUCGCGAUCGCACAUGAGGAUCACCCAUGUGUAA | 15 nM | 21.8 nM |  | 
49 | GGACUCGUCACGGCCGCCACUGCGGUGGUGUGACAUGAGGAUCACCCAUGUUGUCAUGCGGCCCUUAGGACCGGGUGUCGCGUCC | 63.1 nM | 67.1 nM |  | 
50 | AGGUGACAUGAGGAUCACCCAUGUGGCUUACGAGGACCGGUACGGCCGCCACUCGGUGUGACCUCCGCAUUCACAUAAUAAUCUU |  |  | 53.9 nM | 45.3 nM
51 | CAAUAUAUAGCGGCCGCCACUUACUCAUGAGGUAACAACAUGAGGAUCACCCAUGUUUGAGGAUCAAGGACCGGGCUAUAUAUUG |  |  | 27.1 nM | 19.9 nM
52 | CUAUUUAUAGCGGCCGCCACUUACUCAUGAGGUAACAACAUGAGGAUCACCCAUGUUUGAGGAUCAAGGACCGGGCUAUGGAUAG |  |  | 26 nM | 20.1 nM
53 | GGCUUCAACUCGGCCGCCACUGGUGAUCCUCAUGUACAUGAGGAUCACCCAUGUACAUGAGACUACAGGACCGGGAGAUCAGCAA |  |  | 8.34 nM | 7.7 nM
